pIC50: −log10 of the molar value. Calls of active or inactive are those of the source. The rule behind the calls is not given here.
What was measured:
[1] = tested on: Rattus norvegicus; experiment: Antiarthritic activity in adjuvant-induced arthritis Lewis rat model at 3 to 10 mg/kg, po administered for 10 days and measured on day 17 by microCT-scanning analysis; assay type: functional, organism-based; settings: dose 3-10 mg/kg, time 17.0 day
Procedure, shortened: (§1)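 Lewis rats with adjuvant-induced arthritis were given vehicle or drug by oral gavage twice daily for 10 days (Day 7–Day 17 post immunization). On Day 17 they were exsanguinated by cardiac puncture under isoflurane. Left rear paws were μCT-scanned, and bone volume and density were determined in a 360 μm vertical section through the tarsal region. Groups were compared with vehicle by Dunnett's test.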

[2] = tested on: Rattus norvegicus; experiment: Antiarthritic activity in adjuvant-induced arthritis Lewis rat model assessed as reduction in paw swelling at 5 to 10 mg/kg, po administered for 10 days and measured on day 17; assay type: functional; set-up: scale not given: the % may be the effect or the level left; settings: dose 5-10 mg/kg, time 17 day
Procedure, shortened: (§2)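 In rats with adjuvant-induced arthritis, vehicle or drug was given by oral gavage BID for 10 days (Day 7–Day 17 after immunization). Paw swelling was measured by water-displacement plethysmography every other day up to Day 17. Treatment groups were compared with vehicle by Dunnett's multiple comparison test.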

[3] = tested on: Rattus norvegicus; experiment: Antiarthritic activity in adjuvant-induced arthritis Lewis rat model assessed as bone destruction by measuring reduction in bone volume at 0.3 mg/kg, po administered for 10 days and measured on day 17 by microCT-scanning analysis; assay type: functional; set-up: scale not given: the % may be the effect or the level left; settings: time 17 day
Procedure, shortened: (§3)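 Rats dosed by oral gavage twice daily (BID) with vehicle or drug for 10 days (Day 7–Day 17 post immunization). On Day 17, rats exsanguinated by cardiac puncture under isoflurane; left rear paw scanned by μCT. Bone volume and density determined in a 360 μm vertical section encompassing the tarsal region. Each group compared with vehicle by Dunnett's multiple comparison test.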

[4] = tested on: Rattus norvegicus; experiment: Antiarthritic activity in adjuvant-induced arthritis Lewis rat model assessed as bone destruction by measuring reduction in bone volume at 0.1 mg/kg, po administered for 10 days and measured on day 17 by microCT-scanning analysis; assay type: functional; set-up: scale not given: the % may be the effect or the level left; settings: time 17 day; procedure, shortened: as §1
[5] = tested on: Rattus norvegicus; experiment: Antiarthritic activity in adjuvant-induced arthritis Lewis rat model assessed as reduction in paw swelling administered for 10 days and measured on day 17; assay type: functional, organism-based; settings: time 17.0 day; procedure, shortened: as §2
[6] = tested on: Rattus norvegicus; experiment: Antiarthritic activity in adjuvant-induced arthritis Lewis rat model assessed as bone destruction by measuring reduction in bone volume at 10 mg/kg, po administered for 10 days and measured on day 17 by microCT-scanning analysis; assay type: functional; set-up: scale not given: the % may be the effect or the level left; settings: time 17 day; procedure, shortened: as §3
[7] = tested on: Rattus norvegicus; experiment: Antiarthritic activity in adjuvant-induced arthritis po dosed Lewis rat model assessed as bone destruction by measuring reduction in bone volume administered for 10 days and measured on day 17 by microCT-scanning analysis; assay type: functional, organism-based; settings: dose 0.1-10 mg/kg, time 17.0 day; procedure, shortened: as §1
[8] = biological target: AMP-activated protein kinase, AMPK; experiment: Inhibition of AMPK (unknown origin) by TR-FRET assay; assay type: protein-complex assay, Homo sapiens
[9] = tested on: Rattus norvegicus; experiment: Antiarthritic activity in adjuvant-induced arthritis Lewis rat model assessed as bone destruction by measuring reduction in bone volume at 1 mg/kg, po administered for 10 days and measured on day 17 by microCT-scanning analysis; assay type: functional; set-up: scale not given: the % may be the effect or the level left; settings: time 17 day; procedure, shortened: as §3
[10] = tested on: Rattus norvegicus; experiment: Antiarthritic activity in adjuvant-induced arthritis Lewis rat model assessed as improvement in bone erosion at 3 to 10 mg/kg, po administered for 10 days and measured on day 17 by microCT-scanning analysis; settings: dose 3-10 mg/kg, time 17.0 day
[11] = tested on: Rattus norvegicus; experiment: Antiarthritic activity in adjuvant-induced arthritis Lewis rat model assessed as improvement in bone erosion at 3 to 10 mg/kg, po administered for 10 days and measured on day 17 by microCT-scanning analysis; assay type: functional, organism-based; settings: dose 3-10 mg/kg, time 17.0 day
[12] = tested on: Rattus norvegicus; experiment: Antiarthritic activity in adjuvant-induced arthritis Lewis rat model assessed as improvement in cartilage damage at 3 to 10 mg/kg, po administered for 10 days and measured on day 17 by microCT-scanning analysis; settings: dose 3-10 mg/kg, time 17.0 day
[13] = tested on: Blood; experiment: Ex-vivo inhibition of JAK1 in human blood assessed as reduction in IL-6-induced STAT3 phosphorylation at 36 mg/kg, po measured after 12 hrs; assay type: functional, organism-based
Procedure, shortened: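 Blood was drawn into sodium heparin tubes at 0, 1, 6 and 12 h after an oral dose. It was stimulated with recombinant human IL-6 (400 ng/ml) for 10 min at 37°C and surface-stained for CD14/CD3 on ice. Samples were lysed/fixed, frozen at −70°C, permeabilized, and stained for pSTAT3 for flow cytometry. Percent inhibition used geometric means of induced minus baseline pSTAT relative to pre-dose.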

[14] = tested on: Rattus norvegicus; experiment: Antiarthritic activity in adjuvant-induced arthritis Lewis rat model assessed as improvement in synovial hypertrophy at 3 to 10 mg/kg, po administered for 10 days and measured on day 17 by microCT-scanning analysis; settings: dose 3-10 mg/kg, time 17.0 day
[15] = Inhibition of ABL (unknown origin) by TR-FRET assay; set-up: species or system Homo sapiens
[16] = tested on: Rattus norvegicus; experiment: Antiarthritic activity in adjuvant-induced arthritis Lewis rat model assessed as improvement in cartilage damage at 3 to 10 mg/kg, po administered for 10 days and measured on day 17 by microCT-scanning analysis; assay type: functional, organism-based; settings: dose 3-10 mg/kg, time 17.0 day
[17] = tested on: Rattus norvegicus; experiment: Antiarthritic activity in adjuvant-induced arthritis Lewis rat model assessed as improvement in synovial hypertrophy at 3 to 10 mg/kg, po administered for 10 days and measured on day 17 by microCT-scanning analysis; assay type: functional, organism-based; settings: dose 3-10 mg/kg, time 17.0 day
[18] = biological target: Cyclin-dependent kinase 11B (Homo sapiens, UniProt P21127); experiment: Inhibition of CDK11 (unknown origin) by TR-FRET assay
[19] = tested on: Rattus norvegicus; experiment: Antiarthritic activity in adjuvant-induced arthritis Lewis rat model assessed as bone destruction by measuring reduction in bone volume at 3 mg/kg, po administered for 10 days and measured on day 17 by microCT-scanning analysis; assay type: functional; set-up: scale not given: the % may be the effect or the level left; settings: time 17 day; procedure, shortened: as §1

Cyclin-dependent kinase 11B, sequence (P21127 whole entry): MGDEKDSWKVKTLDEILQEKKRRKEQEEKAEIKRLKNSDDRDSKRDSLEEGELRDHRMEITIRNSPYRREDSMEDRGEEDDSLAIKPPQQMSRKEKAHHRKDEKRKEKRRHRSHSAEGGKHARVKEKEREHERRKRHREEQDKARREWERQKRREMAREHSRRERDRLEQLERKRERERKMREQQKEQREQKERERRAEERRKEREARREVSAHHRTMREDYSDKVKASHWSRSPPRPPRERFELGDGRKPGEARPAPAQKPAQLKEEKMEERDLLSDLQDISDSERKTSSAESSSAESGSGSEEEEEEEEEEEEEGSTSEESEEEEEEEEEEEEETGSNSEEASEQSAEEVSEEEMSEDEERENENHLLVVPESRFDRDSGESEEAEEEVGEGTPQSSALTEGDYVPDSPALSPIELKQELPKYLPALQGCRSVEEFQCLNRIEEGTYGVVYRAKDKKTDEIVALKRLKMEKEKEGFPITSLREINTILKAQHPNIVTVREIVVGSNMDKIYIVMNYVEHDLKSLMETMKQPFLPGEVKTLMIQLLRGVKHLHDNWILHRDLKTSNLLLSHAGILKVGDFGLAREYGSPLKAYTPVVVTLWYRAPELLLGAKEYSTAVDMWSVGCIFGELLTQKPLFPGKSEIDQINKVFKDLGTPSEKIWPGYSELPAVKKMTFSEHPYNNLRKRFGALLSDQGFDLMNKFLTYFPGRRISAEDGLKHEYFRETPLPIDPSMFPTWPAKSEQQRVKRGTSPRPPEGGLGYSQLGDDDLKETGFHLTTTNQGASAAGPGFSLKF

Structure (SMILES)	Activity [1]	Activity [2] [%]	Activity [3] [%]	Activity [4] [%]	Activity [5]	Activity [6] [%]	Activity [7]	pIC50 [8]	Activity [9] [%]	Activity [10]	Activity [11]	Activity [12]	inhibition [13]	Activity [14]	pIC50 [15]	Activity [16]	Activity [17]	pIC50 [18]	Activity [19] [%]
C[C@@H]1CCN(C(=O)CC#N)C[C@@H]1N(C)c1ncnc2[nH]ccc12 [TOFACITINIB]	Active	>60	–	–	–	–	–	–	–	–	–	–	–	–	–	–	–	–	–
CC[C@@H]1CN(C(=O)NCC(F)(F)F)C[C@@H]1c1cnc2cnc3[nH]ccc3n12 [UPADACITINIB]	–	>60	16	26	Active	89	Dose-Dependent Effect	< 5.35	63	Active	Active	Active	Active	Active	< 5.00	Active	Active	< 5.00	96
